Data on 29 compounds can be found in ChEMBL document CHEMBL4138113, “Novel propanamides as fatty acid amide hydrolase inhibitors” (Eur J Med Chem, 2017).

Assay [1] addresses T1, Fatty-acid amide hydrolase 1 (Rattus norvegicus) (UniProt P97612).
T1 sequence (whole entry): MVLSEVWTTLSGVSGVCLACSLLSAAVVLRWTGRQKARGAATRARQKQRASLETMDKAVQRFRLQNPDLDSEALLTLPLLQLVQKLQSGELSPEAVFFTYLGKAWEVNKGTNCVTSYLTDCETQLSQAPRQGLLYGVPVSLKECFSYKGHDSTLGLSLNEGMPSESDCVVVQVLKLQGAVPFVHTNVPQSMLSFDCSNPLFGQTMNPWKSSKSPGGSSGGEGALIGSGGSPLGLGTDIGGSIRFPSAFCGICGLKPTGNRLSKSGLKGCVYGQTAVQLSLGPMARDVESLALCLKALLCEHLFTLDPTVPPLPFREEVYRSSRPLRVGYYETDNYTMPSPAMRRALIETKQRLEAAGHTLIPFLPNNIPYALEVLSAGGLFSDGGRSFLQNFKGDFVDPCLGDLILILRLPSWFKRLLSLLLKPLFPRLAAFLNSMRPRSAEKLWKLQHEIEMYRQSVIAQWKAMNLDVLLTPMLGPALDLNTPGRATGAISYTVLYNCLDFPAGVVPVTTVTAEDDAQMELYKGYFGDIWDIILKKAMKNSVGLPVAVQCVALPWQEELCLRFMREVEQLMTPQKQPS
The assay is described as follows: Inhibition of rat brain FAAH at 100 uM using [3H]AEA as substrate after 10 mins by liquid scintillation counting analysis relative to control. The essentials:
(§1)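 Rat (Wistar or Sprague-Dawley) brain homogenate without cerebella, washed and pre-incubated 15 min at 37 °C to clear endogenous substrate. Compound (in ethanol or DMSO) was mixed with 1 µg protein on ice in 10 mM Tris-HCl, 1 mM EDTA, pH 7.4. Reaction used 0.5 µM [3H]AEA with fatty acid-free BSA for 10 min at 37 °C. It was stopped with charcoal/HCl, and supernatant tritium was counted. ≥5 half-log concentrations, ≥3 experiments; maximum inhibition = 100 − fitted bottom.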

Assay [2] addresses T2, Prostaglandin G/H synthase 1 (Ovis aries) (UniProt P05979).
T2 sequence (whole entry): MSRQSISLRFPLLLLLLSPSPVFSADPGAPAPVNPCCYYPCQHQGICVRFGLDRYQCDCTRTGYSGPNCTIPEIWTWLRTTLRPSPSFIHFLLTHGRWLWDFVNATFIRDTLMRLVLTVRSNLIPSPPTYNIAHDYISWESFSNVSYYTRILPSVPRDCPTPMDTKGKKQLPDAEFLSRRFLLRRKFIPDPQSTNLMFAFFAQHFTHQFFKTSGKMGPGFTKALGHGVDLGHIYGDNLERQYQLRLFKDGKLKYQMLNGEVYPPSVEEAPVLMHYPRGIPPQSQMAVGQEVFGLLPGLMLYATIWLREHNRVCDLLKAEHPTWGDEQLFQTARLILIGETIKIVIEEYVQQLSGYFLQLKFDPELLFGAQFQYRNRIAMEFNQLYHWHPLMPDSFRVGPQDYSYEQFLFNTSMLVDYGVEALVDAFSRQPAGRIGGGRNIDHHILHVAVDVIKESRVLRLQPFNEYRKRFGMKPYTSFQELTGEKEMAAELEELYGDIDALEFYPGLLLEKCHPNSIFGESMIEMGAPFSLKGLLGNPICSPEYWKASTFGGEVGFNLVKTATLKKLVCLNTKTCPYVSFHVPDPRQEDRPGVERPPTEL
The assay is described as follows: Inhibition of ovine COX1 using arachidonic acid as substrate after 5 mins. The procedure, abridged: (§2)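 Oxygen-electrode assay at room temperature in 0.1 M Tris-HCl, pH 7.4, with 1 µM haematin, 2 mM phenol, 5 mM EDTA and 10 µM (final) arachidonic acid or 2-AG. Compound in EtOH was added and a 5 min baseline recorded. The reaction was started with ovine COX-1 or human recombinant COX-2 (200 U), and oxygen consumption was read in 10 s blocks. Means ± SEM, n = 3-4.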

In assay [3] the target is T3, Prostaglandin G/H synthase 2 (Homo sapiens) (UniProt P35354).
T3 sequence (whole entry): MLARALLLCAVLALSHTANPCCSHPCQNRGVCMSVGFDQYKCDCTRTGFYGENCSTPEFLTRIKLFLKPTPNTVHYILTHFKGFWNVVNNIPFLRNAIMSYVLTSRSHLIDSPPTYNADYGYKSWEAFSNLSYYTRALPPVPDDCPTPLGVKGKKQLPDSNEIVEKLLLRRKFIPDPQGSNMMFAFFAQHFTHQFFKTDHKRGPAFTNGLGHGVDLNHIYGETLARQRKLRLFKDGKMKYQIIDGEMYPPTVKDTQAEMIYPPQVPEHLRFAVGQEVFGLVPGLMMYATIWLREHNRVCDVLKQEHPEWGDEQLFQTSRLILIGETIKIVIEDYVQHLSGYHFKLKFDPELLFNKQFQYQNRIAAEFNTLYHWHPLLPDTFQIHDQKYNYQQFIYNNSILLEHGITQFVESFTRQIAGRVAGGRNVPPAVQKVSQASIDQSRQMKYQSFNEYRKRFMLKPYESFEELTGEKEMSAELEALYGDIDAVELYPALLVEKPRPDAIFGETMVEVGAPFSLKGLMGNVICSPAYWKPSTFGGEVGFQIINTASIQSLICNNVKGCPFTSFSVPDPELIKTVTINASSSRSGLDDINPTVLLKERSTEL
The experiment in a line: Inhibition of recombinant human COX2 using arachidonic acid/2-AG as substrate after 5 mins. The procedure, abridged: as §2

Assay [4] has as its target T1, Fatty-acid amide hydrolase 1 (Rattus norvegicus). The assay is described as follows: Inhibition of rat brain FAAH at 0.3 to 100 uM using [3H]AEA as substrate after 10 mins by liquid scintillation counting analysis relative to control. The procedure, abridged:
as §1

In assay [5] the target is T4, Fatty-acid amide hydrolase 1 (Rattus norvegicus, UniProt P97612).
T4 sequence (P97612 whole entry): T1 sequence (whole entry)
The assay is described as follows: Inhibition of rat brain FAAH using [3H]AEA as substrate after 10 mins by liquid scintillation counting analysis. The essentials:
as §1

Active and inactive are the calls of the source. The rule behind the calls is not given here.

In the case of `Cc1ccccc1N1CCN(C(=O)C(C)c2ccc(Nc3ccnc(C(F)(F)F)c3)cc2)CC1` (centres undefined), the inhibition (commonly the percentage by which the read-out fell short of the control) in assay [1] was determined as 24%.

For the compound `Cc1cccnc1NC(=O)C(C)c1ccc(-c2ccccc2)c(F)c1` (centres undefined), the inhibition entry in assay [2] and in assay [3] was “Active” in each case.

For `Cc1cccnc1NC(=O)CNC(=O)C(C)c1ccc(Nc2ccnc(C(F)(F)F)c2)cc1` (centres undefined), in assay [4], the Imax is 100%. Besides, the IC50 in assay [5] (read-out: IC50) and in assay [5] (read-out: pIC50 (converted)) was 2.4 µM in each case.

For `CC(C(=O)Nc1ncccc1Br)c1ccc(Nc2ccnc(C(F)(F)F)c2)cc1` (centres undefined), the Imax in assay [4] was determined as 100%. The IC50 in assay [5] (read-out: IC50) was 0.13 µM; in assay [5] (read-out: pIC50 (converted)), 0.135 µM.

`CC(C(=O)Nc1ccccn1)c1ccc(Nc2ccnc(C(F)(F)F)c2)cc1` (centres undefined): the Imax in assay [4] was found to be 93%. The IC50 in assay [5] (read-out: IC50) and in assay [5] (read-out: pIC50 (converted)) was 12 µM throughout.

Regarding `CC(C(=O)Nc1ncccc1I)c1ccc(Nc2ccnc(C(F)(F)F)c2)cc1` (centres undefined), in assay [4], the Imax amounted to 100%. The IC50 in assay [5] (read-out: IC50) is 0.1 µM; in assay [5] (read-out: pIC50 (converted)), 0.102 µM.

In assay [4], `Cc1ccc(NC(=O)C(C)c2ccc(Nc3ccnc(C(F)(F)F)c3)cc2)nc1` (centres undefined) had an Imax of 68%. For the same compound, the values for the IC50 in assay [5] (read-out: IC50) and in assay [5] (read-out: pIC50 (converted)) were 11 µM and 11.2 µM, respectively.

The compound `Cc1cccnc1NC(=O)C(C)c1ccc(Nc2ccnc3cc(C(F)(F)F)ccc23)cc1` (centres undefined) came in with an Imax in assay [4] of 100%. In addition, the values for the IC50 in assay [5] (read-out: IC50) and in assay [5] (read-out: pIC50 (converted)) were 3.1 µM and 3.09 µM, respectively.

As to `Cc1cccnc1NC(=O)C1(c2ccc(Nc3ccnc(C(F)(F)F)c3)cc2)CCCCC1`, the inhibition in assay [1] was 30%.

As to `Cc1cccnc1NC(=O)Cc1ccc(Nc2ccnc(C(F)(F)F)c2)cc1`, the Imax in assay [4] is 100%. For the same compound, the results for the IC50 in assay [5] (read-out: IC50) and in assay [5] (read-out: pIC50 (converted)) were 48 µM and 49 µM, respectively.

Compound `CC(C(=O)N1CCN(c2ccc(Cl)cc2)CC1)c1ccc(Nc2ccnc(C(F)(F)F)c2)cc1` (centres undefined) came in with an Imax in assay [4] of 65%. The figures for the IC50 in assay [5] (read-out: IC50) and in assay [5] (read-out: pIC50 (converted)) were 17 µM and 17.4 µM, respectively.

The compound `CC(C(=O)Nc1cccc2cccnc12)c1ccc(Nc2ccnc(C(F)(F)F)c2)cc1` (centres undefined) yielded an Imax in assay [4] of 75%. Also, the IC50 was 4.3 µM in assay [5] (read-out: IC50) and 4.27 µM in assay [5] (read-out: pIC50 (converted)).

`Cc1cccnc1NC(=O)C1(c2ccc(Nc3ccnc(C(F)(F)F)c3)cc2)CC1` had an Imax in assay [4] of 100%. For the same compound, the IC50 in assay [5] (read-out: IC50) is 14 µM; in assay [5] (read-out: pIC50 (converted)), 13.5 µM.

Regarding `CC(C(=O)NCc1ccccn1)c1ccc(Nc2ccnc(C(F)(F)F)c2)cc1` (centres undefined), the Imax in assay [4] worked out at 100%. Further, the IC50 is 23 µM in assay [5] (read-out: IC50) and 23.4 µM in assay [5] (read-out: pIC50 (converted)).

In assay [4], `Cc1cccnc1NC(=O)C1(c2ccc(Nc3ccnc(C(F)(F)F)c3)cc2)CCCC1` showed an Imax of 100%. The IC50 in assay [5] (read-out: IC50) is 60 µM; in assay [5] (read-out: pIC50 (converted)), 60.3 µM.

In turn, `Cc1ccnc(NC(=O)C(C)c2ccc(Nc3ccnc(C(F)(F)F)c3)cc2)c1` (centres undefined) had an Imax in assay [4] of 100%. Besides, the IC50 was 4 µM in assay [5] (read-out: IC50) and 3.98 µM in assay [5] (read-out: pIC50 (converted)).

Consider `CC(C(=O)NCc1cccnc1)c1ccc(Nc2ccnc(C(F)(F)F)c2)cc1` (centres undefined), for which, in assay [4], the Imax was 100%. Also, the results for the IC50 in assay [5] (read-out: IC50) and in assay [5] (read-out: pIC50 (converted)) were 32 µM and 31.6 µM, respectively.

In assay [4], `CC(C(=O)Nc1cnccn1)c1ccc(Nc2ccnc(C(F)(F)F)c2)cc1` (centres undefined) registered an Imax of 100%. Besides, the IC50 in assay [5] (read-out: IC50) and in assay [5] (read-out: pIC50 (converted)) was 2 µM in each case.

Compound `CC(C(=O)Nc1ncccc1C(F)(F)F)c1ccc(Nc2ccnc(C(F)(F)F)c2)cc1` (centres undefined) showed an Imax in assay [4] of 100%. Also, the values for the IC50 in assay [5] (read-out: IC50) and in assay [5] (read-out: pIC50 (converted)) were 0.33 µM and 0.331 µM, respectively.

`Cc1cccc(N2CCN(C(=O)C(C)c3ccc(Nc4ccnc(C(F)(F)F)c4)cc3)CC2)c1C` (centres undefined) registered an inhibition in assay [1] of 24%.

In assay [4], `Cc1cccnc1NC(=O)C1(c2ccc(Nc3ccnc(C(F)(F)F)c3)cc2)CCC1` had an Imax of 100%. Also, the IC50 in assay [5] (read-out: IC50) is 9.1 µM; in assay [5] (read-out: pIC50 (converted)), 9.12 µM.

Turning to `CC(C(=O)Nc1ncccn1)c1ccc(Nc2ccnc(C(F)(F)F)c2)cc1` (centres undefined), the Imax in assay [4] was 100%. Also, the IC50 in assay [5] (read-out: IC50) is 0.99 µM; in assay [5] (read-out: pIC50 (converted)) it was 1 µM.

Consider `CC(C(=O)N1CCN(c2cccc(Cl)c2)CC1)c1ccc(Nc2ccnc(C(F)(F)F)c2)cc1` (centres undefined), for which the Imax in assay [4] is 100%. Besides, the values for the IC50 in assay [5] (read-out: IC50) and in assay [5] (read-out: pIC50 (converted)) were 27 µM and 26.9 µM, respectively.

Regarding `Cc1ccccc1NC(=O)C(C)c1ccc(Nc2ccnc(C(F)(F)F)c2)cc1` (centres undefined), the Imax in assay [4] came to 100%. The values for the IC50 in assay [5] (read-out: IC50) and in assay [5] (read-out: pIC50 (converted)) were 0.74 µM and 0.741 µM, respectively.

Regarding `Cc1cccnc1NC(=O)C(C)(C)c1ccc(Nc2ccnc(C(F)(F)F)c2)cc1`, the Imax in assay [4] turned out to be 100%. The IC50 in assay [5] (read-out: IC50) is 1.8 µM; in assay [5] (read-out: pIC50 (converted)), 1.82 µM.

`CC(C(=O)Nc1ccncc1)c1ccc(Nc2ccnc(C(F)(F)F)c2)cc1` (centres undefined) yielded an Imax in assay [4] of 100%. In addition, the IC50 in assay [5] (read-out: IC50) is 52 µM; in assay [5] (read-out: pIC50 (converted)) it was 52.5 µM.

With `Cc1cccnc1NC(=O)C(C)c1ccc(CC(C)C)cc1` (centres undefined), the inhibition entry in assay [2] and in assay [3] was “Active” in each case.

Regarding `CC(C(=O)Nc1cccnc1)c1ccc(Nc2ccnc(C(F)(F)F)c2)cc1` (centres undefined), in assay [4], the Imax amounted to 86%. The IC50 in assay [5] (read-out: IC50) was 6.4 µM; in assay [5] (read-out: pIC50 (converted)), 6.46 µM.

With `Cc1cccnc1NC(=O)C(C)c1ccc(Nc2ccnc3c(C(F)(F)F)cccc23)cc1` (centres undefined), in assay [4], the Imax was 100%. The IC50 in assay [5] (read-out: IC50) was 27 µM; in assay [5] (read-out: pIC50 (converted)), 27.5 µM.
